Measured values as given in ChEMBL document CHEMBL1641579, “Synthesis and biological evaluation of 7-substituted-1-(3-bromophenylamino)isoquinoline-4-carbonitriles as inhibitors of myosin light chain kinase and epidermal growth factor receptor” (Bioorg Med Chem, 2011).
Calls of active or inactive are those of the source. No cut-off for these calls is given here.

Experiments:
PC-9 = assay: Growth inhibition of human PC9 cells assessed as ATP level after 96 hrs by CellTiter-Glo assay; type: functional; details: PC-9, 96 h
NCI-H1770 = assay: Growth inhibition of human NCI-H1770 cells assessed as ATP level after 96 hrs by CellTiter-Glo assay; type: functional; details: NCI-H1770, 96 h
In short: (§1)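 NSCLC lines maintained as in earlier work and authenticated by mutational analysis and SNP arrays. Cells were plated in 384-well format and allowed 24 h before compound addition as 10 threefold serial dilutions (DMSO stocks). After 96 h, viability was read as cellular ATP by CellTiter-Glo. GI50 was fitted with an R package.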

[1] = Growth inhibition of human NCI-H1781 cells assessed as ATP level after 96 hrs by CellTiter-Glo assay; type: functional; details: NCI-H1781, 96 h; in short: as §1
[2] = Growth inhibition of human HCC2279 cells assessed as ATP level after 96 hrs by CellTiter-Glo assay; type: functional; in short: as §1
NCI-H157 = assay: Growth inhibition of human NCI-H157 cells assessed as ATP level after 96 hrs by CellTiter-Glo assay; type: functional; details: NCI-H157, 96 h; in short: as §1
[3] = Growth inhibition of human NCI-H2077 cells assessed as ATP level after 96 hrs by CellTiter-Glo assay; type: functional; details: NCI-H2077, 96 h
[4] = Growth inhibition of human NCI-H2110 cells assessed as ATP level after 96 hrs by CellTiter-Glo assay; type: functional; details: NCI-H2110, 96 h
NCI-H661 = assay: Growth inhibition of human NCI-H661 cells assessed as ATP level after 96 hrs by CellTiter-Glo assay; type: functional; details: NCI-H661, 96 h
[5] = Growth inhibition of human HCC193 cells assessed as ATP level after 96 hrs by CellTiter-Glo assay; type: functional; details: HCC193, 96 h; in short: as §1
[6] = Growth inhibition of human NCI-H2887 cells assessed as ATP level after 96 hrs by CellTiter-Glo assay; type: functional; details: NCI-H2887, 96 h
[7] = Growth inhibition of human LouNH91 cells assessed as ATP level after 96 hrs by CellTiter-Glo assay; type: functional; details: LOU-NH91, 96 h; in short: as §1
NCI-H520 = assay: Growth inhibition of human NCI-H520 cells assessed as ATP level after 96 hrs by CellTiter-Glo assay; type: functional; details: NCI-H520, 96 h
[8] = Growth inhibition of human HCC461 cells assessed as ATP level after 96 hrs by CellTiter-Glo assay; type: functional; details: HCC461, 96 h; in short: as §1
[9] = Growth inhibition of human NCI-H3122 cells assessed as ATP level after 96 hrs by CellTiter-Glo assay; type: functional; details: NCI-H3122, 96 h
[10] = Growth inhibition of human HCC366 cells assessed as ATP level after 96 hrs by CellTiter-Glo assay; type: functional; details: HCC366, 96 h; in short: as §1
[11] = Growth inhibition of human NCI-H2172 cells assessed as ATP level after 96 hrs by CellTiter-Glo assay; type: functional; details: NCI-H2172, 96 h
NCI-H1838 = assay: Growth inhibition of human NCI-H1838 cells assessed as ATP level after 96 hrs by CellTiter-Glo assay; type: functional; details: NCI-H1838, 96 h
In short: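 NSCLC lines maintained as previously described, authenticated by mutational analysis and SNP arrays. Cells seeded and incubated 24 h, then given compound (DMSO stocks) as 10 threefold serial dilutions. Viability read after 96 h as cellular ATP content (CellTiter-Glo). GI50 derived by curve fitting of half-maximal inhibition.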

[12] = Growth inhibition of human NCI-H1915 cells assessed as ATP level after 96 hrs by CellTiter-Glo assay; type: functional; details: NCI-H1915, 96 h
In short: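 Human NSCLC cells, maintained as described previously and authenticated by mutational analysis and SNP arrays, were plated and incubated 24 h. Compounds were dissolved in DMSO and added as 10 threefold serial dilutions. Viability was read after 96 h as cellular ATP content by luminescence, and half-maximal inhibitory concentrations were fitted to give GI50.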

DV-90 = assay: Growth inhibition of human DV90 cells assessed as ATP level after 96 hrs by CellTiter-Glo assay; type: functional; details: DV-90, 96 h; in short: as §1
[13] = Growth inhibition of human HCC1359 cells assessed as ATP level after 96 hrs by CellTiter-Glo assay; type: functional; in short: as §1
[14] = Growth inhibition of human H441 cells assessed as ATP level after 96 hrs by CellTiter-Glo assay; type: functional; details: NCI-H441, 96 h; in short: as §1
[15] = Growth inhibition of human HCC2429 cells assessed as ATP level after 96 hrs by CellTiter-Glo assay; type: functional; details: HCC2429, 96 h; in short: as §1
LCLC-97TM1 = assay: Growth inhibition of human LCLC97TM1 cells assessed as ATP level after 96 hrs by CellTiter-Glo assay; type: functional; details: LCLC-97TM1, 96 h; in short: as §1
Calu-1 = assay: Growth inhibition of human Calu1 cells assessed as ATP level after 96 hrs by CellTiter-Glo assay; type: functional; details: Calu-1, 96 h; in short: as §1
NCI-H322M = assay: Growth inhibition of human NCI-H322M cells assessed as ATP level after 96 hrs by CellTiter-Glo assay; type: functional
NCI-H1355 = assay: Growth inhibition of human NCI-H1355 cells assessed as ATP level after 96 hrs by CellTiter-Glo assay; type: functional; details: NCI-H1355, 96 h; in short: as §1
[16] = Growth inhibition of human HCC2450 cells assessed as ATP level after 96 hrs by CellTiter-Glo assay; type: functional; in short: as §1
[17] = Growth inhibition of human NCI-H2882 cells assessed as ATP level after 96 hrs by CellTiter-Glo assay; type: functional; details: NCI-H2882, 96 h
NCI-H28 = assay: Growth inhibition of human NCI-H28 cells assessed as ATP level after 96 hrs by CellTiter-Glo assay; type: functional; details: NCI-H28, 96 h
[18] = Growth inhibition of human NCI-H322 cells assessed as ATP level after 96 hrs by CellTiter-Glo assay; type: functional; details: NCI-H322, 96 h
NCI-H1563 = assay: Growth inhibition of human NCI-H1563 cells assessed as ATP level after 96 hrs by CellTiter-Glo assay; type: functional; details: NCI-H1563, 96 h; in short: as §1
NCI-H1395 = assay: Growth inhibition of human NCI-H1395 cells assessed as ATP level after 96 hrs by CellTiter-Glo assay; type: functional; details: NCI-H1395, 96 h; in short: as §1
NCI-H2030 = assay: Growth inhibition of human NCI-H2030 cells assessed as ATP level after 96 hrs by CellTiter-Glo assay; type: functional; details: NCI-H2030, 96 h
[19] = target: Myosin light chain kinase, smooth muscle (Homo sapiens, UniProt Q15746); assay: Competitive inhibition of MLCK by Lineweaver-Burk plot analysis
Sequence of Myosin light chain kinase, smooth muscle (Q15746 whole entry): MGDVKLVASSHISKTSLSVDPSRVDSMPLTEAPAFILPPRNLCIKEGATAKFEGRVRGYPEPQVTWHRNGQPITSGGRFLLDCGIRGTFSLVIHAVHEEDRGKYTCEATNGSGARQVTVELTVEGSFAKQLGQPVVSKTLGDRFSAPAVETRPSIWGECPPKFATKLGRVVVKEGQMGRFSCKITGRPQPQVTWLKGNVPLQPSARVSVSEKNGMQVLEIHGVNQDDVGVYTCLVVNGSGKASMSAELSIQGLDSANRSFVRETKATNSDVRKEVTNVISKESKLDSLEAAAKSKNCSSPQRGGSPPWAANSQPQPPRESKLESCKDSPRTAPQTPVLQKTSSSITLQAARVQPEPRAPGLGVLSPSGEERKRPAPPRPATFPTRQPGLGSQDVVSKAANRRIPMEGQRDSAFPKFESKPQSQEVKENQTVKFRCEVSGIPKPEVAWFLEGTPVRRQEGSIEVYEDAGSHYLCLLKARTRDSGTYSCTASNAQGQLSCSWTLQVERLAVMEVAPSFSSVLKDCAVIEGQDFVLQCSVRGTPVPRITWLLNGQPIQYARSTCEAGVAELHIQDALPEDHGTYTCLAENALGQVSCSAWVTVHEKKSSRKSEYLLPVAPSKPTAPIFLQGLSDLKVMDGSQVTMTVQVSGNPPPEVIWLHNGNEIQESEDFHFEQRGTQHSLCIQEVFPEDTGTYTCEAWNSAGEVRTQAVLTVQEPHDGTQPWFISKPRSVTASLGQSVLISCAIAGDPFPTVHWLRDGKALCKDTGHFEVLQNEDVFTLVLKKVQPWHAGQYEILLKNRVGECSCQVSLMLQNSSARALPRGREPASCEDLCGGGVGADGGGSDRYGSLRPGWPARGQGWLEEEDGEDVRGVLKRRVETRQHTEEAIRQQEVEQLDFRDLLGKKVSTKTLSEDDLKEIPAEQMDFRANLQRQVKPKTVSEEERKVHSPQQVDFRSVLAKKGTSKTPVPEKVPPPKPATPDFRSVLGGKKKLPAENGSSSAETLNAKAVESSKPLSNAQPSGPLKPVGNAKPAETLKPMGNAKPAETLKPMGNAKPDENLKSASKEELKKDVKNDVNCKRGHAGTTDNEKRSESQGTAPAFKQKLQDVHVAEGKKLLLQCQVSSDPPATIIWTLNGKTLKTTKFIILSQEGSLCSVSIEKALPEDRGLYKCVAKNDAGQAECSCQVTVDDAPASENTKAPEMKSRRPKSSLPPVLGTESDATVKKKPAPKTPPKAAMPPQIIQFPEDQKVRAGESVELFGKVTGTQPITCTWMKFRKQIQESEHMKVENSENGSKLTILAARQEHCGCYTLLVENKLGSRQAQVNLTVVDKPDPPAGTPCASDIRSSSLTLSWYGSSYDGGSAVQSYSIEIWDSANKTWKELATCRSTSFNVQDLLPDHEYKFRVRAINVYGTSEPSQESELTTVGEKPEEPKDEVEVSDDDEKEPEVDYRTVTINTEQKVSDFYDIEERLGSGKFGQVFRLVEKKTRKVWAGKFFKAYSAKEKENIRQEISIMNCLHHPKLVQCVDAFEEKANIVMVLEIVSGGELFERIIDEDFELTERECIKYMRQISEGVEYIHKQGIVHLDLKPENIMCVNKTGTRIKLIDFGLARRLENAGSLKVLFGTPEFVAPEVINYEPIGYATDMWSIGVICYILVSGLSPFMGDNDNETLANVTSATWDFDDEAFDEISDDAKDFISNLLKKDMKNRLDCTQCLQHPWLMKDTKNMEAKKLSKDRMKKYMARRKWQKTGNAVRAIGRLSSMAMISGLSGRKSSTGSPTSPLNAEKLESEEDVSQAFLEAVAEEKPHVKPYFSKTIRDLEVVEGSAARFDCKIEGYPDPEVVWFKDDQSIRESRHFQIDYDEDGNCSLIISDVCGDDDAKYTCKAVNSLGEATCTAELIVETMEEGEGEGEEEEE
In short: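 Double-reciprocal (1/V vs 1/[ATP]) kinetics using the HTRF phosphorylation read-out with Ca2+/calmodulin. Conditions: 375 nM STK1 peptide substrate, ATP at 80, 110 and 140 µM, inhibitor at 0, 1, 5 and 10 µM. Reaction velocities plotted to determine the mode of inhibition.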

CN(C)C/C=C/C(=O)Nc1ccc2c(C#N)cnc(Nc3cccc(Br)c3)c2c1
GI50 (PC-9): 4.68 µM | GI50 (NCI-H1770): 9.02 µM | GI50 [1]: 10.1 µM | GI50 [2]: 10.6 µM | GI50 (NCI-H157): 12 µM | GI50 [3]: 13.2 µM | GI50 [4]: 13.2 µM | GI50 (NCI-H661): 14 µM | GI50 [5]: 15.3 µM | GI50 [6]: 15.5 µM | GI50 [7]: 15.7 µM | GI50 (NCI-H520): 16 µM | GI50 [8]: 16 µM | GI50 [9]: 16.6 µM | GI50 [10]: 16.6 µM | GI50 [11]: 17.4 µM | GI50 (NCI-H1838): 18.2 µM | GI50 [12]: 18.2 µM | GI50 (DV-90): 18.4 µM | GI50 [13]: 18.6 µM | GI50 [14]: 19.1 µM | GI50 [15]: 19.5 µM | GI50 (LCLC-97TM1): 19.5 µM | GI50 (Calu-1): 19.7 µM | GI50 (NCI-H322M): 21.4 µM | GI50 (NCI-H1355): 22.9 µM | GI50 [16]: 22.9 µM | GI50 [17]: 23.7 µM | GI50 (NCI-H28): 24.8 µM | GI50 [18]: 24.8 µM | GI50 (NCI-H1563): 30.9 µM | GI50 (NCI-H1395): 31.3 µM | GI50 (NCI-H2030): 34.3 µM

CN1CCN(CCC(=O)Nc2ccc3c(C#N)cnc(Nc4cccc(Br)c4)c3c2)CC1
inhibition [19]: Active
